In assay [1] the test system is Candida albicans. In words: Antifungal activity against Candida albicans NRRL Y-12983 by NCCLS M27-A2 microbroth dilution method. In kind it is functional.
In assay [2] the test system is Candida albicans. As to the kind of experiment: Antifungal activity against Candida albicans clinical isolate by NCCLS M27-A2 microbroth dilution method. In kind it is functional.
The subject of assay [3] is Candida albicans. As to the kind of experiment: Antifungal activity against Candida albicans ATCC 90028 by NCCLS M27-A2 microbroth dilution method. The format is functional.
Assay [4] deals with Candida parapsilosis. In words: Antifungal activity against Candida parapsilosis NRRL Y-12696 by NCCLS M27-A2 microbroth dilution method. Conditions: Lodderomyces parapsilosis. In kind it is functional.
The test system of assay [5] is Nakaseomyces glabratus. In words: Antifungal activity against Candida glabrata clinical isolate (Osmangazi university) by NCCLS M27-A2 microbroth dilution method. In kind it is functional.
Assay [6] deals with Pichia kudriavzevii. In words: Antifungal activity against Candida krusei NRRL Y-7179 by NCCLS M27-A2 microbroth dilution method. The format is functional.
For assay [7], the system named is NIH3T3. As to the kind of experiment: Cytotoxicity against mouse NIH/3T3 cells after 24 hrs by MTT assay. In kind it is cell-based. Conditions: NIH3T3, 24 h. The essentials:
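NIH/3T3 mouse fibroblasts (ATCC) grown in DMEM with 10% fetal calf serum, penicillin and streptomycin at 37 °C in 5% CO2. Cells were seeded at 2 × 10^4 cells/mL and preincubated 24 h. Compounds went from DMSO stocks diluted in medium (final DMSO <0.1%) at 0.5–500 µg/mL for 24 h. MTT was added at 0.5 mg/mL final for 4 h at 37 °C. Formazan was dissolved in DMSO and read at 540 nm. Triplicate wells per concentration. IC50 is the concentration reducing absorbance to 50% of control, reported as mean ± SD.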

Assay [8] deals with Nakaseomyces glabratus. As to the kind of experiment: Antifungal activity against Candida glabrata clinical isolate (Anadolu university) by NCCLS M27-A2 microbroth dilution method. In kind it is functional.
Assay [9] concerns Candida tropicalis. In words: Antifungal activity against Candida tropicalis NRRL Y-12968 by NCCLS M27-A2 microbroth dilution method. The format is functional.

This note sets out measurements from ChEMBL document CHEMBL1833827, “Synthesis and anticandidal activity of new triazolothiadiazine derivatives” (Eur J Med Chem, 2011).

Values after ≈ are worked out from the molar mass of the structure shown.

For `Oc1ccc(CCc2nnc3n2N=C(c2ccccc2)CS3)cc1`, the MIC in assay [1] turned out to be 370 µg/mL (≈ 1100 µM); in [2] it was 90 µg/mL (≈ 268 µM); in [3], 80 µg/mL (≈ 238 µM); in assay [4], 180 µg/mL (≈ 535 µM); in [5] it was 40 µg/mL (≈ 119 µM); in assay [6], 370 µg/mL (≈ 1100 µM). In addition, the MIC in assay [8] was found to be 180 µg/mL (≈ 535 µM); in assay [9], 90 µg/mL (≈ 268 µM). This molecule came in with an IC50 in assay [7] of 31.6 µg/mL (≈ 93.9 µM).

Take `Clc1ccc(C2=Nn3c(CCC4CCCCC4)nnc3SC2)cc1`: the minimum inhibitory concentration (MIC) in assay [1] was determined as 40 µg/mL (≈ 111 µM); in assay [2], 180 µg/mL (≈ 499 µM); in [3], 40 µg/mL (≈ 111 µM); in [4] it was 20 µg/mL (≈ 55.4 µM); in [5], 90 µg/mL (≈ 249 µM); in assay [6], 370 µg/mL (≈ 1030 µM). Besides, the results for the MIC in assay [8] and in [9] were 40 µg/mL (≈ 111 µM) and 90 µg/mL (≈ 249 µM), respectively. This molecule also registered an IC50 in assay [7] of 103 µg/mL (≈ 285 µM).

For `CC(=O)N1CCN(c2ccc(OCC3COC(Cn4ccnc4)(c4ccc(Cl)cc4Cl)O3)cc2)CC1` (stereo not drawn) [KETOCONAZOLE], the MIC in assay [1] turned out to be 15 µg/mL (≈ 28.2 µM); in assay [2], 30 µg/mL (≈ 56.5 µM); in assay [3], 30 µg/mL (≈ 56.5 µM); in assay [4], 7 µg/mL (≈ 13.2 µM); in [5], 15 µg/mL (≈ 28.2 µM); in assay [6], 3 µg/mL (≈ 5.65 µM). Besides, the MIC in assay [8] was found to be 7 µg/mL (≈ 13.2 µM); in [9], 3 µg/mL (≈ 5.65 µM).

On to `Oc1ccc(CCc2nnc3n2N=C(c2ccc(Cl)cc2)CS3)cc1`, for which the MIC in assay [1] amounted to 1500 µg/mL (≈ 4040 µM); in assay [2], 750 µg/mL (≈ 2020 µM); in assay [3] it was 750 µg/mL (≈ 2020 µM); in assay [4], 370 µg/mL (≈ 998 µM); in assay [5] it was 750 µg/mL (≈ 2020 µM); in [6], 750 µg/mL (≈ 2020 µM). In addition, the MIC in assay [8] and in assay [9] was 750 µg/mL (≈ 2020 µM) each time. Inhibition in assay [7] was half-maximal at 86.7 µg/mL (≈ 234 µM) (IC50).

Take `O=[N+]([O-])c1ccc(C2=Nn3c(CCC4CCCCC4)nnc3SC2)cc1`: the MIC amounted to 90 µg/mL (≈ 242 µM) in assay [1]; 90 µg/mL (≈ 242 µM) in assay [2]; 90 µg/mL (≈ 242 µM) in assay [3]; 180 µg/mL (≈ 485 µM) in assay [4]; 90 µg/mL (≈ 242 µM) in assay [5]; 180 µg/mL (≈ 485 µM) in assay [6]. Also, the minimum inhibitory concentration (MIC) in assay [8] was 90 µg/mL (≈ 242 µM); in [9], 180 µg/mL (≈ 485 µM). The IC50 in assay [7] is 210 µg/mL (≈ 565 µM).

As for `Cc1ccc(C2=Nn3c(CCC4CCCCC4)nnc3SC2)cc1`, the MIC was determined as 90 µg/mL (≈ 264 µM) in [1]; 90 µg/mL (≈ 264 µM) in assay [2]; 180 µg/mL (≈ 529 µM) in [3]; 370 µg/mL (≈ 1090 µM) in assay [4]; 90 µg/mL (≈ 264 µM) in [5]; 180 µg/mL (≈ 529 µM) in [6]. For the same molecule, the figures for the MIC in assay [8] and in assay [9] were 180 µg/mL (≈ 529 µM) and 750 µg/mL (≈ 2200 µM), respectively. Further, it took 198 µg/mL (≈ 582 µM) to reach half-maximal inhibition in assay [7] (IC50).

`O=[N+]([O-])c1ccc(C2=Nn3c(CCc4ccc(O)cc4)nnc3SC2)cc1`: the MIC in [1] turned out to be 750 µg/mL (≈ 1970 µM); in assay [2], 90 µg/mL (≈ 236 µM); in assay [3], 90 µg/mL (≈ 236 µM); in [4], 40 µg/mL (≈ 105 µM); in [5], 90 µg/mL (≈ 236 µM); in assay [6], 180 µg/mL (≈ 472 µM). The MIC in assay [8] and in assay [9] was 90 µg/mL (≈ 236 µM) in each case. Besides, half-maximal inhibition in [7] (IC50) required 307 µg/mL (≈ 804 µM).

In the case of `Cc1ccc(C2=Nn3c(CCc4ccc(O)cc4)nnc3SC2)cc1`, the minimum inhibitory concentration (MIC) turned out to be 1500 µg/mL (≈ 4280 µM) in assay [1]; 750 µg/mL (≈ 2140 µM) in assay [2]; 750 µg/mL (≈ 2140 µM) in assay [3]; 370 µg/mL (≈ 1060 µM) in [4]; 750 µg/mL (≈ 2140 µM) in [5]; 370 µg/mL (≈ 1060 µM) in assay [6]. For the same molecule, the MIC in assay [8] came to 750 µg/mL (≈ 2140 µM); in [9], 1500 µg/mL (≈ 4280 µM). Moreover, the IC50 in assay [7] came to 400 µg/mL (≈ 1140 µM).

Turning to `c1ccc(C2=Nn3c(CCC4CCCCC4)nnc3SC2)cc1`, the MIC was found to be 180 µg/mL (≈ 551 µM) in assay [1]; 90 µg/mL (≈ 276 µM) in assay [2]; 90 µg/mL (≈ 276 µM) in assay [3]; 370 µg/mL (≈ 1130 µM) in assay [4]; 90 µg/mL (≈ 276 µM) in assay [5]; 180 µg/mL (≈ 551 µM) in assay [6]. The minimum inhibitory concentration (MIC) in [8] was 90 µg/mL (≈ 276 µM); in assay [9], 180 µg/mL (≈ 551 µM). Besides, in [7], the IC50 was determined as 433 µg/mL (≈ 1330 µM).

Take `Oc1ccc(CCc2nnc3n2N=C(c2ccc(F)cc2)CS3)cc1`: the MIC in assay [1] stood at 1500 µg/mL (≈ 4230 µM); in assay [2], 180 µg/mL (≈ 508 µM); in assay [3], 1500 µg/mL (≈ 4230 µM); in [4] it was 1500 µg/mL (≈ 4230 µM); in assay [5], 1500 µg/mL (≈ 4230 µM); in [6], 180 µg/mL (≈ 508 µM). Further, the MIC in [8] amounted to 370 µg/mL (≈ 1040 µM); in assay [9], 1500 µg/mL (≈ 4230 µM). In [7], this molecule had a half-inhibitory concentration (IC50) of 367 µg/mL (≈ 1030 µM).

Take `Fc1ccc(C2=Nn3c(CCC4CCCCC4)nnc3SC2)cc1`: the minimal inhibitory concentration (MIC) worked out at 90 µg/mL (≈ 261 µM) in [1]; 370 µg/mL (≈ 1070 µM) in assay [2]; 90 µg/mL (≈ 261 µM) in assay [3]; 370 µg/mL (≈ 1070 µM) in assay [4]; 370 µg/mL (≈ 1070 µM) in assay [5]; 90 µg/mL (≈ 261 µM) in assay [6]. Further, the values for the MIC in assay [8] and in [9] were 90 µg/mL (≈ 261 µM) and 750 µg/mL (≈ 2180 µM), respectively. In addition, in assay [7], half-maximal inhibition (IC50) was put at 106 µg/mL (≈ 308 µM).
